Only some compounds are listed: those with a hit (about 1.7% of all), similar ones and a draw of the others.
Vif inh: HIV Vif self-association inhibitors, primary screen, imaging, HEK293T, single point | HEK293T cells, Vif self-association by quenched fluorescence, 24 h | inhibition, % at 7.49 µM | 0.35% of 340,000 active | AID 602346, 2012; in the data active means inhibition above about 50%, passing the limit was not always enough
Statin myotox sup: suppressors of statin myotoxicity in C2C12 myotubes, primary screen, cell-based, single point, plate reader | C2C12 myotubes + simvastatin, ATP luminescence, 48 h; scaled: DMSO 0, geranylgeraniol control 100 | rescue of ATP level, % at 7.49 µM | 0.78% of 330,000 active;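 active means mean ATP rescue above about 67%, or every replicate alone reaching that limit, limit read from the data, passing the limit was not always enough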;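 further: myotubes were challenged with 10 µM simvastatin during compound exposure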
SR-BI DiI inh: inhibitors of SR-BI mediated HDL lipid uptake, primary screen, ldlA[mSR-BI] cells, fluorescence, single point; Scavenger receptor class B member 1 (Mus musculus), Q61009; ldlA[mSR-BI] CHO cells, DiI-HDL uptake fluorescence, 3 h; inhibition, % at 12.5 µM; 0.96% of 320,000 active; AID 488896, 2010;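 active means mean replicate inhibition of at least 70% and a set share of replicates each scoring 70 or more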;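 further: 0% = median of neutral control wells and 100% = median of positive control wells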
Target sequence (Q61009 whole entry, looked up): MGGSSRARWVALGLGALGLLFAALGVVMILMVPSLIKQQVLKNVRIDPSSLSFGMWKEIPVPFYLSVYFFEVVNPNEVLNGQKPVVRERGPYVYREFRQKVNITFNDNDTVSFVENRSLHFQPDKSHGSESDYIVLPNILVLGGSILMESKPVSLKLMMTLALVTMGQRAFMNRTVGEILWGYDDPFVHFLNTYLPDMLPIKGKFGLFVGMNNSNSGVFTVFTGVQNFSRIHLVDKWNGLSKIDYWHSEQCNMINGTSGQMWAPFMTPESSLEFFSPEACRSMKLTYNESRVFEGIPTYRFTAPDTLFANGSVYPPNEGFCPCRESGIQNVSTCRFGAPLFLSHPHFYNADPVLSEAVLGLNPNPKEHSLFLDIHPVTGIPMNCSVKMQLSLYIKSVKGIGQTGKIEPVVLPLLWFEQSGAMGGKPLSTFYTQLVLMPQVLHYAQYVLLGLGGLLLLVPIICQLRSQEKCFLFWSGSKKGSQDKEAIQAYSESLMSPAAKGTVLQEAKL
SR-BI DiI-HDL act: activators of SR-BI mediated DiI-HDL uptake, primary screen, ldlA[mSR-BI] CHO cells, DiI fluorescence; AID 504775, 2011; activation, % at 12.5 µM; 0.096% of 320,000 active; 3 h; 100 = double the neutral-control signal;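 active means mean replicate activation of at least 60% and every replicate at or above 60%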;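 further: 0% = median plate neutral-control signal and 100% = twice that signal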
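material = CHO ldlA[mSR-BI] cells | medium = Ham's F12 with 0.5% BSA, HEPES 25 mM, pH 7.4 | reagent = fluorescent DiI-HDL, 10 µg/mL final | compound dosing = single-point compound dose | incubation = 3 h, 37 °C | measured by = bottom-read fluorescence, 550/595 nm | measure = HDL uptake via cellular fluorescence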
* hit, by the source's call.

Screening C[C@@H]1CN([C@@H](C)CO)C(=O)CCCn2cc(nn2)CO[C@@H]1CN(C)S(C)(=O)=O returned Statin myotox sup -5.
O=C(c1ccc(Cl)cc1Cl)N1CCOCC1 was read as Vif inh 0, Statin myotox sup 1, SR-BI DiI inh -13 and SR-BI DiI-HDL act 13.
COc1ccccc1C(=O)Nc1ccc2c(c1)OCO2 was read as Vif inh 0, Statin myotox sup 114*, SR-BI DiI inh 30 and SR-BI DiI-HDL act -30.
`CC[C@H]1CN2CCc3cc(OC)c(OC)cc3C2C[C@@H]1C[C@H]1NCCc2cc(OC)c(OC)cc21` (some centres not stated) gave Vif inh -1, Statin myotox sup 81*, SR-BI DiI inh 4 and SR-BI DiI-HDL act -4.
`COc1ccc(NC(=O)Nc2cccc3c2O[C@@H](CN(C)Cc2ccc(C(F)(F)F)cc2)[C@@H](C)CN([C@@H](C)CO)C3=O)cc1` gave Statin myotox sup 60.
For CCOc1ccc(C(=O)Nc2cccc(-n3cnnn3)c2)cc1OCC the results were Vif inh 9, Statin myotox sup -27, SR-BI DiI inh 68 and SR-BI DiI-HDL act -68.
Screening COc1cccc(-c2cc(C(=O)N/N=C/c3cccc(OC)c3OC)c3ccccc3n2)c1 returned Vif inh -12, Statin myotox sup -13, SR-BI DiI inh 61 and SR-BI DiI-HDL act -61.
For C[C@H](CO)N1C[C@H](C)[C@@H](CN(C)C(=O)C2CCCCC2)Oc2ncc(-c3cccc(F)c3)cc2C1=O the results were Statin myotox sup 3.
CNc1nc(N/N=C/c2cc([N+](=O)[O-])ccc2F)nc(Nc2ccccc2)n1 was read as Vif inh -15, Statin myotox sup -8, SR-BI DiI inh 75* and SR-BI DiI-HDL act -75.
`COc1ccc(C(=O)N2CCC(C(=O)NCc3ccccn3)CC2)cc1` gave Vif inh 6 and Statin myotox sup 114*.
For COc1ccc(NC(=O)c2cc(-c3ccccc3)nc3c2c(C)nn3-c2ccccc2)c(OC)c1 the results were Vif inh -3, SR-BI DiI inh 88* and SR-BI DiI-HDL act -88.
Screening CCOC(=O)C1=C(COC(=O)/C=C/c2ccc(Cl)cc2)NC(=O)NC1C (configuration not stated) returned Vif inh 3, Statin myotox sup 2, SR-BI DiI inh 0 and SR-BI DiI-HDL act 0.
COc1ccccc1N(CC(=O)Nc1ccc2c(c1)OCCO2)S(C)(=O)=O was read as Vif inh 10, Statin myotox sup 122*, SR-BI DiI inh -23 and SR-BI DiI-HDL act 23.
`CC(=O)c1cccc(Nc2nc(-c3sc(C)nc3C)cs2)c1` gave Vif inh 3, Statin myotox sup -15, SR-BI DiI inh 71* and SR-BI DiI-HDL act -71.
O=C(O)c1c2c(nc3ccc(S(=O)(=O)N4CCC(C(=O)NCc5ccccc5)CC4)cc13)CCCC2 was read as Statin myotox sup 6.
`COCC(=O)N1C[C@@H](C)[C@H](OC)CN(C)C(=O)c2ccc(NC(=O)c3ccc(F)cc3)cc2OC[C@@H]1C` gave Statin myotox sup -6.
`CN(C)S(=O)(=O)N1CCCN(S(=O)(=O)N(C)C)CC1` gave Vif inh 66*, Statin myotox sup 0, SR-BI DiI inh -23 and SR-BI DiI-HDL act 23.
Screening CO[C@H](CN(C)C(=O)c1cnccn1)[C@@H](C)CN([C@H](C)CO)S(=O)(=O)c1ccccc1 returned Statin myotox sup 6.
Cc1ccc2nc(-c3cccc(NC(=O)c4ccc5c(c4)OCCO5)c3)oc2c1 was read as Vif inh 0, Statin myotox sup 110*, SR-BI DiI inh 34 and SR-BI DiI-HDL act -34.
Screening COc1ccc(S(=O)(=O)N(C)C[C@H]2OCCCC[C@H](C)Oc3ccc(NS(=O)(=O)c4ccc(F)cc4)cc3C(=O)N([C@H](C)CO)C[C@H]2C)cc1 returned Statin myotox sup -6.
Screening CN(C)S(=O)(=O)c1cccc(C(=O)Nc2cc(Cl)cc(Cl)c2)c1 returned Vif inh -12, Statin myotox sup -27, SR-BI DiI inh 73* and SR-BI DiI-HDL act -73.
Screening C[C@H](CO)N1C[C@H](C)[C@H](CN(C)Cc2ccc(C(=O)O)cc2)Oc2c(NC(=O)C3CC3)cccc2C1=O returned Statin myotox sup -37.
Screening Cc1cc(N)ccc1NC(=O)c1ccccc1 returned Vif inh 8, Statin myotox sup 7, SR-BI DiI inh -16 and SR-BI DiI-HDL act 16.
Screening COc1ccc(/C=C(\C#N)c2cc(OC)c(OC)cc2[N+](=O)[O-])cc1 returned Vif inh -7 and Statin myotox sup -34.
CCn1c(C)c(/C=N/Nc2nc3ccccc3s2)c2ccccc21 was read as Vif inh 9, Statin myotox sup -37, SR-BI DiI inh 112* and SR-BI DiI-HDL act -112.
For O=C(Nc1ccc(Cl)cc1)N[C@@H]1CC[C@@H](CCNC(=O)c2ccccc2F)O[C@@H]1CO the results were Statin myotox sup -2.
For Cc1oc(-c2ccccc2)cc1C(=O)Nc1ccccc1 the results were Vif inh -3, Statin myotox sup -11 and SR-BI DiI inh 90*.
Screening CC1CCN(c2cc(C#N)c(C#N)cc2[N+](=O)[O-])CC1 returned Vif inh 90*, Statin myotox sup -9, SR-BI DiI inh 6 and SR-BI DiI-HDL act -6.
`COCC(=O)N(C)C[C@H]1Oc2cc(-c3cccnc3)ccc2S(=O)(=O)N([C@@H](C)CO)C[C@H]1C` gave Statin myotox sup 0.
Screening O=C(C1=C[C@@H](c2ccc(Br)cc2)C[C@@H](OCc2ccc(CO)cc2)O1)N1CCN(Cc2ccccc2)CC1 returned Vif inh -13, Statin myotox sup -77, SR-BI DiI inh -63 and SR-BI DiI-HDL act 63*.
`COc1ccc(CN(CCC#N)C(=S)NC(=O)c2ccccc2)cc1` gave Vif inh 3, Statin myotox sup 114*, SR-BI DiI inh -7 and SR-BI DiI-HDL act 7.
For CCOC(=O)C1Cc2ccccc2C(=O)O1 (configuration not stated) the results were Vif inh 11, Statin myotox sup 1, SR-BI DiI inh -23 and SR-BI DiI-HDL act 23.
`c1ccc(Cn2nnnc2CN2CCN(c3ncccn3)CC2)cc1` gave Vif inh 24, Statin myotox sup 140*, SR-BI DiI inh -2 and SR-BI DiI-HDL act 2.
For CCOc1ccc(C(=O)COC(=O)c2cc([N+](=O)[O-])ccc2N2CCOCC2)cc1 the results were Vif inh 21, SR-BI DiI inh 79* and SR-BI DiI-HDL act -79.
Screening CNC[C@H]1Oc2ccc(NS(=O)(=O)c3ccc(F)cc3)cc2CC(=O)N([C@@H](C)CO)C[C@@H]1C returned Statin myotox sup 10.
